Assay results reported in ChEMBL document CHEMBL1132150, “Synthesis and evaluation of 3-trifluoromethyl-7-substituted-1,2,3, 4-tetrahydroisoquinolines as selective inhibitors of phenylethanolamine N-methyltransferase versus the alpha(2)-adrenoceptor” (J Med Chem, 1999).

How the values were obtained:
[1] = Selectivity determined by Ki of alpha 2 receptor / Ki of PNMT
[2] = target: T1, Phenylethanolamine N-methyltransferase (Bos taurus, UniProt P10938); assay: Inhibition of PNMT (Phenylethanolamine N-Methyltransferase) in vitro
T1 sequence (P10938 whole entry): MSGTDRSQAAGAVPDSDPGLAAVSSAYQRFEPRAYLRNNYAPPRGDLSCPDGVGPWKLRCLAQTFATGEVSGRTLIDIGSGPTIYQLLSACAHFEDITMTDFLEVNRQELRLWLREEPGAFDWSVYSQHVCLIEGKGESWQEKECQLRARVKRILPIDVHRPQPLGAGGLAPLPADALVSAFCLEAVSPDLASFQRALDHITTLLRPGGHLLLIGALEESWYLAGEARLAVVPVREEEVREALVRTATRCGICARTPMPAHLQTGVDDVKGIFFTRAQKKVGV
Method in brief: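 Bovine adrenal PNMT, prepared through the isoelectric precipitation step, assayed radiochemically with phenylethanolamine as the variable substrate and [3H]AdoMet as methyl donor in phosphate buffer pH 8.0. Incubation was 30 min at 37 °C, quenched with borate pH 10, and product was extracted into toluene/isoamyl alcohol and counted. Three inhibitor concentrations spanning 5-fold were run in duplicate, and Ki came from a hyperbolic fit.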

[3] = target: T2, Adrenergic receptor alpha-2 (Rattus norvegicus, UniProt P22086+P19328+P22909); assay: The compound was tested in vitro for binding affinity against Alpha-2 adrenergic receptor using [3H]clonidine; format: protein assay
T2 sequence (P22086 whole entry): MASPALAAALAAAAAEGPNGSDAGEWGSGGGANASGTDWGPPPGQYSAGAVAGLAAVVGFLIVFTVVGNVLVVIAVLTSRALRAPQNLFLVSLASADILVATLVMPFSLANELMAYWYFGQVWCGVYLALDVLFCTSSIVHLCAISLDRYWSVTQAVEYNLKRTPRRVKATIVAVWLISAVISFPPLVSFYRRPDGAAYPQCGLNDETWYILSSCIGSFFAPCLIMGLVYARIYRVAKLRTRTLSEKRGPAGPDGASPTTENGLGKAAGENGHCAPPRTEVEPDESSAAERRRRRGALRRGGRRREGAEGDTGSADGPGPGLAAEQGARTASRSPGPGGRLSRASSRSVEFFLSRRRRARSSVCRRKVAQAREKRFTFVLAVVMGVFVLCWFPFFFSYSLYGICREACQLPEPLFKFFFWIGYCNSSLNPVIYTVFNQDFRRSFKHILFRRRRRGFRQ
T2 sequence (P19328 whole entry): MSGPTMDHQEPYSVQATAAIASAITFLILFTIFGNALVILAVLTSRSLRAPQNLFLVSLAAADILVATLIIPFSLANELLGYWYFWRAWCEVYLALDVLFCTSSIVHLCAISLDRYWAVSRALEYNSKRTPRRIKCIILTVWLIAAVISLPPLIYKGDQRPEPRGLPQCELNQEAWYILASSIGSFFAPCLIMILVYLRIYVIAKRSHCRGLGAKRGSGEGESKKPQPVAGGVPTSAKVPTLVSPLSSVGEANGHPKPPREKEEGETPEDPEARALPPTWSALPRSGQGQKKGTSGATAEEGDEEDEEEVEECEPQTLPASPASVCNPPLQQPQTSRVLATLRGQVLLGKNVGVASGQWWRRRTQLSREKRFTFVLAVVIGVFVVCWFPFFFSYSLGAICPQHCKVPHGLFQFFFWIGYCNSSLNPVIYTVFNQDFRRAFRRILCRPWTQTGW
T2 sequence (P22909 whole entry): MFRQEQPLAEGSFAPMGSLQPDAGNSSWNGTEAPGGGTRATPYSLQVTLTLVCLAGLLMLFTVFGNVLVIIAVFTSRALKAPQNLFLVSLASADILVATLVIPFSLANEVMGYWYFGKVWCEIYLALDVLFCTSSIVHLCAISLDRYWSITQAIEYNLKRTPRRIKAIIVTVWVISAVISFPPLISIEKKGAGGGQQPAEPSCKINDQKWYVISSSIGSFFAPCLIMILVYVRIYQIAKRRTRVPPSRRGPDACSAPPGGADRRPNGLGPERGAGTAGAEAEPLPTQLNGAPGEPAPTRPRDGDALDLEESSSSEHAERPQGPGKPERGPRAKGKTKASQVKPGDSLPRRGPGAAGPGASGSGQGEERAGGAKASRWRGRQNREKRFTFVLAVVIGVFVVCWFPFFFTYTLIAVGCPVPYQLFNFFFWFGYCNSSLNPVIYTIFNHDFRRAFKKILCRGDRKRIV
Method in brief: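 Rat cortex membranes from male Sprague–Dawley rats, homogenized in ice-cold 50 mM Tris/HCl (pH 7.7 at 25 °C), washed by three 50000g spins. [³H]clonidine final 2.0 nM, varying inhibitor levels, 25 °C for 30 min. Filtration and scintillation counting. Nonspecific binding with 2 μM phentolamine. IC50 by log–probit analysis, Ki = IC50/(1 + [clonidine]/KD). Tested as HCl or HBr salts.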

[4] = target: T2, Adrenergic receptor alpha-2; assay: Compound was tested in vitro for binding affinity against Alpha-2 adrenergic receptor using [3H]clonidine; format: protein assay
Method in brief: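 Rat (male Sprague–Dawley) cortex membranes, washed three times by centrifugation in 50 mM Tris/HCl pH 7.7, incubated 30 min at 25 °C with 2.0 nM [3H]clonidine and varied inhibitor concentrations. Bound ligand was collected by vacuum filtration and counted. Nonspecific binding was defined with 2 μM phentolamine. IC50 came from log–probit analysis, and Ki = IC50/(1+[clonidine]/KD).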

[5] = target: T2, Adrenergic receptor alpha-2; assay: The compound was tested in vitro for binding affinity against Alpha-2 adrenergic receptor using [3H]clonidine, A precipitate was noted at 1000 uM; format: protein assay

Row | Structure (SMILES) | Selectivity [1] | Ki [2] | further results
1 | FC(F)(F)C1Cc2ccccc2CN1 (stereo not drawn) | 27 | 15 µM | –
2 | CCC1Cc2ccccc2CN1 (stereo not drawn) | 0.028 | – | Ki [3]: 0.67 µM
3 | c1ccc2c(c1)CCNC2 | 0.035 | – | –
4 | CS(=O)(=O)c1ccc2c(c1)CNC(C(F)(F)F)C2 (stereo not drawn) | 110 | 36 µM | –
5 | OCC1Cc2ccccc2CN1 (stereo not drawn) | 6 | – | Ki ([4]; read-out: Ki): 6.6 µM
6 | Clc1ccc2c(c1Cl)CNCCC2 | – | – | Ki [3]: 4.5 µM
7 | COCC1Cc2ccccc2CN1 (stereo not drawn) | 0.3 | – | Ki ([4]; read-out: Ki): 2.8 µM
8 | N#Cc1ccc2c(c1)CNC(C(F)(F)F)C2 (stereo not drawn) | 220 | – | –
9 | FC(F)(F)C1Cc2ccc(Br)cc2CN1 (stereo not drawn) | > 1900 | – | Ki [5]: > 1000 µM
10 | O=[N+]([O-])c1ccc2c(c1)CNC(C(F)(F)F)C2 (stereo not drawn) | 700 | 2 µM | Ki [4]: 1400 µM
11 | COc1ccc2c3c([nH]c2c1)C=NCC3 [CGS-19281A] | 4.4 | 2.7 µM | Ki [3]: 12 µM
12 | Clc1ccc2c(c1Cl)CNCC2 | 0.095 | 0.22 µM | –
13 | CS(=O)(=O)c1ccc2c(c1)CNC(CO)C2 (stereo not drawn) | 1000 | – | Ki ([4]; read-out: Ki): 660 µM
14 | NS(=O)(=O)c1ccc2c(c1)CNC(CO)C2 (stereo not drawn) | 4100 | – | Ki ([3]; read-out: Ki): 1400 µM
15 | CC1Cc2ccccc2CN1 (stereo not drawn) | 0.36 | – | –
